# Source: ChEMBL document CHEMBL4376841, “Discovery of a Synergistic Inhibitor of cAMP-Response Element Binding Protein (CREB)-Mediated Gene Transcription with 666-15” (J Med Chem, 2019)
# Calls of active or inactive are those of the source. The rule behind the calls is not given here.
# What was measured:
# [1] = Drug level in pH 7.4 PBS treated with 2-(3-(2-Aminoethoxy)-2-naphthamido)-5-chlorophenyl 3-(3- Aminopropoxy)-2-naphthoate Dihydrochloride assessed as compound formation by NMR analysis; assay type: physicochemical; conditions: buffer
# Homo sapiens [2] = species on record: Homo sapiens; test: Synergistic potentiation of 50 nM 2-(3-(2-Aminoethoxy)-2-naphthamido)-5-chlorophenyl 3-(3- Aminopropoxy)-2-naphthoate Dihydrochloride-induced inhibition of CREB in HEK293T cells assessed as inhibition of Fsk-induced NR4A2 gene expression at 5 uM pre-incubated for 1 hr before Fsk stimulation for 45 mins by qRT-PCR analysis; assay type: cell-based
# Procedure, shortened: (§1)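 HEK293T cells in DMEM/10% FBS were pretreated with compounds, singly or in combination, for 1 h, then stimulated with Fsk (10 μM) for 45 min. Total RNA was isolated and NR4A2 transcript measured by qRT-PCR using the ΔΔCt method, with HPRT as reference. SEM of two independent experiments in triplicate; Student t-test.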
# Homo sapiens [3] = species on record: Homo sapiens; test: (§2) Synergistic potentiation of 2-(3-(2-Aminoethoxy)-2-naphthamido)-5-chlorophenyl 3-(3- Aminopropoxy)-2-naphthoate Dihydrochloride-induced inhibition of CREB (unknown origin) expressed in HEK293T cells assessed as inhibition of forskolin-induced CREB transcription activity by measuring combination index at 5 to 10 uM incubated for 30 mins by luciferase reporter gene assay based Chou-Talalay method; assay type: cell-based
# Procedure, shortened: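 CRE-driven Renilla luciferase reporter in transfected HEK293T cells. Combinations were added 30 min before Fsk (10 μM) for 5 h. Activity was normalised to protein. Combination indexes were calculated by the Chou-Talalay method: CI > 1.0 antagonism, CI = 1.0 additive, CI < 1.0 synergy.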
# Homo sapiens [4] = species on record: Homo sapiens; test: as §2, with “activity” for “activity by measuring combination index”, “assay” for “assay based Chou-Talalay method”; assay type: cell-based
# Procedure, shortened: (§3)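 HEK293T cells were transfected for 3 h with pCRE-RLuc (Renilla luciferase driven by three tandem CRE copies), then replated and left to attach overnight. Compounds, alone or combined, were added 30 min before Fsk (10 μM), followed by 5 h at 37 °C. Renilla luciferase was normalised to well protein (RLU/μg). IC50 came from nonlinear regression; at least two independent experiments in triplicate.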
# MDA-MB-231 [5] = test: Synergistic potentiation of 2-(3-(2-Aminoethoxy)-2-naphthamido)-5-chlorophenyl 3-(3- Aminopropoxy)-2-naphthoate Dihydrochloride-induced growth inhibition of human MDA-MB-231 cells incubated for 72 hrs by MTT assay; assay type: functional
# Procedure, shortened: (§4)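 MDA-MB-231 cells were seeded at 1000/well, attached overnight, then given compounds (alone or combined) for 72 h at 37 °C. MTT (0.5 mg/mL) was added for 3 h, formazan dissolved in DMSO, and A570 read. Growth % = 100×(A_treated − A_initial)/(A_control − A_initial), with time-0 baseline.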
# Homo sapiens [6] = species on record: Homo sapiens; test: Inhibition of CREB in HEK293T cells assessed as inhibition of Fsk-induced NR4A2 gene expression at 5 uM pre-incubated for 1 hr before Fsk stimulation for 45 mins by qRT-PCR analysis; assay type: cell-based; procedure, shortened: as §1
# MDA-MB-231 [7] = test: Growth inhibition of human MDA-MB-231 cells at 0.5 to 1 uM incubated for 72 hrs by MTT assay; assay type: functional, cell-based; procedure, shortened: as §4
# [8] = Inhibition of CREB (unknown origin) expressed in HEK293T cells assessed as inhibition of forskolin-induced CREB transcription activity incubated for 30 mins by luciferase reporter gene assay; assay type: cell-based; conditions: Homo sapiens, HEK-293T, 0.5 h; procedure, shortened: as §3
# [9] = Inhibition of Kix-Kid interaction (unknown origin) by biochemical split Renilla luciferase complementation assay; design: species or system Homo sapiens
# [10] = Drug metabolism in pH 7.4 PBS assessed as tert-butyl 3-(3-(2-(tert-butoxycarbonyloxy)-4-chlorophenylcarbamoyl)naphthalen-2-yloxy)propylcarbamate formation by NMR analysis
# [11] = Drug metabolism in pH 7.4 PBS assessed as 3,4-Dihydronaphtho[2,3-f][1,4]oxazepin-5(2H)-one formation by NMR analysis
# [12] = Solubility in ddIH2O; assay type: physicochemical; conditions: ddIH2O (double-deionized water)
# [13] = Drug metabolism in pH 7.4 PBS assessed as 3-(3-aminopropoxy)-N-(4-chloro-2-hydroxy-phenyl)naphthalene-2-carboxamide formation by NMR analysis
Drug uptake [1],IC50 [8],solubility [12],Compound,Activity (Homo sapiens [4]),other results
Active,,,CC(C)(C)OC(=O)NCCCOc1cc2ccccc2cc1C(=O)Nc1ccc(Cl)cc1OC(=O)C(C)(C)C,,
Active,26.3 µM,,NCCCOc1cc2ccccc2cc1C(=O)Nc1ccc(Cl)cc1O,Active,Activity (Homo sapiens [2]): Active; CI (Homo sapiens [3]): < 1; CI (MDA-MB-231 [5]): <1; inhibition (Homo sapiens [6]): inactive; growth inhibition (GI) (MDA-MB-231 [7]): inactive; IC50 [9]: > 50 µM
,0.25 µM,> 100 mg/mL,Cl.Cl.NCCCOc1cc2ccccc2cc1C(=O)Oc1cc(Cl)ccc1NC(=O)c1cc2ccccc2cc1OCCN,,Drug metabolism [10]: 47%; Drug metabolism [11]: 29%; Drug metabolism [13]: Metabolite detected
Active,> 50 µM,,O=C1NCCOc2cc3ccccc3cc21,inactive,
,,< 0.5 mg/mL,Cl.NCCCOc1cc2ccccc2cc1C(=O)NCCOc1cc2ccccc2cc1C(=O)Nc1ccc(Cl)cc1O,,
